Rtt109 Vps75: inhibitors of Candida albicans Rtt109/Vps75 histone acetyltransferase; Q5AAJ8; purified Rtt109/Vps75, ThioGlo CoA-SH fluorescence, 4 h; inhibition, % at 34.9 µM; 0.16% of 330,000 active;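 active means inhibition of at least 50% in every replicate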
ALR inh: human ALR oxidase inhibition via reduced H2O2; 3.8% of 290,000 active; purified ALR, DTT oxidation, H2O2 HRP-luminol luminescence; P55789; AID 485317; inhibition, % (no concentration beside the values);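 active means mean replicate inhibition above about 79%, with every replicate also reaching it, limit read from the data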
M18AAP inhibitor: blocks P. falciparum M18 aspartyl aminopeptidase. recombinant PfM18AAP, H-Glu-NHMec fluorogenic cleavage. inhibition, % at 7.35 µM. 1.2% of 290,000 active;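 active means inhibition above the campaign mean inhibition over all tested compounds plus 3 SD, cut at about 28% in these data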;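 further: 0% = plate median of test compound wells and 100% = 2 mM ZnCl2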
FAS-TE inh: blocks the thioesterase domain of human fatty acid synthase | AID 602261 | 0.67% of 360,000 active | inhibition, % at 15 µM | recombinant FAS-TE, OMFH fluorogenic substrate, fluorescence endpoint;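 active means compounds whose normalised, plate-corrected inhibition of enzyme fluorescence in the single-dose primary screen is 50% or more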;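 further: 0% = DMSO with enzyme and 100% = substrate without enzyme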
UCH37 inh: blocks the human deubiquitinase UCH37. 0.33% of 330,000 active. inhibition, % (no concentration beside the values). Q9Y5K5. purified proteasome/UCH37, Ub-AMC cleavage fluorescence;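 active means mean inhibition over replicate wells above about 20%, limit read from the data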;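 further: 0% = compound-free wells with enzyme and 100% = wells lacking proteasome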
Target sequence (Q9Y5K5 whole entry, looked up): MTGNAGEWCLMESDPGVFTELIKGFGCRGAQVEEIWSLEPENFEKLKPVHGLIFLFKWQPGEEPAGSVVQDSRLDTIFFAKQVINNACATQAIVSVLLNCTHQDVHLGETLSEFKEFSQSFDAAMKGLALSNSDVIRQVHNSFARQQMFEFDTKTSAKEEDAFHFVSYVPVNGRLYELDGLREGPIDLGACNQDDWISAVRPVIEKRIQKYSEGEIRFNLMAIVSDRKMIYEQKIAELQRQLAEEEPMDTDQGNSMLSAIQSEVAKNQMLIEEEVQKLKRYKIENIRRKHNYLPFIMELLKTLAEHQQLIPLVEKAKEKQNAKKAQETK
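System: Proteasome-associated human UCH37 deubiquitinase; Input: 0.15 nM proteasome in added enzyme buffer; Also added: Ub-AMC substrate from 1 µM stock; Incubation: 30 min compound-proteasome preincubation then 25 min substrate reaction, room temperature; Detection: fluorescence, ex 355 nm, em 460 nm; Read-out: % inhibition of Ub-AMC cleavage fluorescence; Benchmarks: no-proteasome and no-compound wells.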
HDAC3 inh: blocks human histone deacetylase 3; O15379; recombinant HDAC3, fluorogenic peptide/trypsin coupled, fluorescence; inhibition, % at 8.3 µM; 0.15% of 320,000 active; in the data active means inhibition above about 26%, passing the limit was not always enough
Target sequence (O15379 whole entry, looked up): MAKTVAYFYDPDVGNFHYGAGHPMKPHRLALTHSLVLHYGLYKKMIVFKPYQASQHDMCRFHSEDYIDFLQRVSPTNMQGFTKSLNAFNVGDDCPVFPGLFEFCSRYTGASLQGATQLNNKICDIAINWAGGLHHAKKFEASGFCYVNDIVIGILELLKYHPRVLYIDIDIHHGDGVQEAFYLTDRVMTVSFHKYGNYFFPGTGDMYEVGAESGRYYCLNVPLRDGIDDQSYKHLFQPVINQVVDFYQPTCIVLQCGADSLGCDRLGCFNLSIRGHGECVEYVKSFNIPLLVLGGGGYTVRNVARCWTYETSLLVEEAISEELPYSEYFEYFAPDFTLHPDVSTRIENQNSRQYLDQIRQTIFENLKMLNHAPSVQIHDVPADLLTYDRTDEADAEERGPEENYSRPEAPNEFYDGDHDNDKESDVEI
* = called active by the depositor; u = inconclusive; x = no result shown. Sampled rows, rich in hits. Any-hit rate of the full collection: about 4.6%.

SMILES | Rtt109 Vps75 | ALR inh | M18AAP inhibitor | FAS-TE inh | UCH37 inh | HDAC3 inh
CCSC1(SCC)N=C(N)C2(C#N)C(c3ccccc3)NC3=C(CCC3)C12C#N (stereo unspecified) | 2.8 | 95.6* | -20.7 | -5.8 | -0.9 | -1.1
Cc1sc2nc(CN3CCN(c4ccc(O)cc4)CC3)[nH]c(=O)c2c1C | 3.5 | x | 31.6* | -1.4 | 2.5 | -1.2
CN1CCCNc2nc3ccccc3nc21 | -44.2 | 80.0* | -4.5 | -15.8 | -63.5 | -2.1
O=C(O)c1ccccc1NSc1ccccc1[N+](=O)[O-] | 10.3 | -33.1 | 28.0 | 4.6 | 1.5 | 6.3
Oc1cc(O)c(CN2CCOCC2)cc1CN1CCOCC1 | 101.2* | x | x | -10.0 | 2.1 | x
Cc1cc(C=Nn2cnnc2)c(C)n1-c1ccc(Cl)cc1 | x | x | x | x | 3.4 | x
Cc1ccc(C2=NN(C(=O)CCl)C(c3cccs3)C2)o1 (stereo unspecified) | 0.7 | 97.6* | -1.0 | -5.4 | 2.7 | 4.3
CCOC(=O)C(CC)C(C)=NNC(=O)c1ccccc1[N+](=O)[O-] (stereo unspecified) | x | x | x | x | 1.4 | x
O=C(OC1CCOC1=O)c1ccccc1C(=O)c1ccc(Cl)c([N+](=O)[O-])c1 (stereo unspecified) | 1.4 | x | x | 0.3 | 2.3 | 3.6
NC(Cc1ccc(Cl)cc1)=NOC(=O)Cc1ccc([N+](=O)[O-])cc1 | x | x | x | x | 0.6 | x
CSc1nc(-c2ccco2)nn1C(=O)c1ccccc1 | -16.3 | 0.8 | -2.4 | 26.6 | -3.7 | 97.1*
CC(=O)Nc1cc(C(C)(C)C)c(O)c(C(C)(C)C)c1 | 3.0 | 2.3 | 30.6* | -6.5 | 5.1 | -2.0
CC1Cc2nc(SCC(=O)Nc3ccc(F)cc3)n(C)c(=O)c2S1 (stereo unspecified) | 6.9 | 98.2* | 2.0 | -5.8 | 3.4 | 4.1
Cn1c(Cc2ccccc2)nnc1SCC(=O)c1ccc(Br)s1 | -5.7 | 83.4* | 6.6 | -2.1 | 4.2 | 9.6
Cc1cc(C)nc(NS(=O)(=O)c2ccc(NC(=O)CSc3ncn[nH]3)cc2)n1 | -25.0 | -0.1 | 19.7 | -6.5 | 3.1 | -2.0
O=C(NC=NOCc1cccc(C(F)(F)F)c1)N1OC[C@@H]2COc3ccc4ccccc4c3[C@@H]21 | x | x | x | x | 5.6 | x
COc1ccc(C=NNC(=O)CCn2c3ccccc3c3ccccc32)cc1O | x | x | x | x | 1.9 | x
CN1C(=O)C(O)(CC(=O)/C=C/C=C/c2ccccc2)c2ccccc21 (stereo unspecified) | 4.6 | 89.5* | -2.6 | -5.6 | 5.2 | -1.0
CN1/C(=C\C(=O)COC(=O)c2ccc(O)cc2)C(C)(C)c2ccccc21 | 0.7 | -14.9 | 0.1 | 5.1 | -14.3 | 1.2
CCn1c(SCC(=O)OCc2ccccc2)nc2c1c(=O)n(C)c(=O)n2C | 0.2 | 98.8* | -3.8 | -6.6 | 1.3 | 31.8*
Cc1ccc(C2CC(=O)N3CN(Cc4ccco4)CSC3=C2C#N)cc1 (stereo unspecified) | 2.8 | -10.6 | 30.9* | -4.6 | 4.4 | u
O=C(Cc1ccccc1)NNC(=O)Cc1ccccc1 | 1.8 | -12.4 | -4.3 | -2.9 | 2.6 | -11.7
Cn1cccc1/C=N/n1c(-c2ccc(Cl)cc2Cl)n[nH]c1=S | -9.2 | 97.0* | -1.0 | -10.5 | x | 9.1
COc1ccc(C=NNC(=O)c2cccc([N+](=O)[O-])c2)cc1OS(=O)(=O)c1ccc(C)cc1 | x | x | x | x | 4.7 | x
C/C(=C\C(=O)c1ccccc1)NNc1nc2ccccc2s1 | 6.9 | 15.0 | 25.7 | -0.6 | 2.7 | 4.9
SMILES | Rtt109 Vps75 | ALR inh | M18AAP inhibitor | FAS-TE inh | UCH37 inh | HDAC3 inh
C=CC[C@H](CC(=O)N(CCO)Cc1ccccc1)C(=O)NC[C@H](OC(=O)[C@@H](CC=C)CC(=O)OC(C)(C)C)c1ccccc1 | 18.2 | 1.2 | x | 9.7 | 0.6 | 31.2*
COc1cc(/C=C2/C(=O)NN(c3ccccc3)C2=O)cc(Br)c1O | -16.7 | 98.5* | 21.1 | -9.4 | 17.2 | 13.7
O=C1Nc2ccccc2C1=NN=Cc1cccc(O)c1 | x | x | x | x | 6.8 | x
CC(CCc1ccccc1)NC(=O)CN1CCN(Cc2ccc(Cl)cc2)C1=O (stereo unspecified) | -4.8 | x | 3.0 | 10.9 | 6.1 | -0.1
COc1cc(OC)c2cc(C(=O)NN=Cc3ccccc3O)[nH]c2c1 | x | x | x | x | -12.0 | x
CC1=NNC(=O)C1CCC(=O)NN=Cc1ccc(Cl)c(Cl)c1 (stereo unspecified) | x | x | x | x | 7.2 | x
COc1cccc(/C=C2\SC(=O)N(CC(=O)NCCCn3ccnc3)C2=O)c1 | 23.9 | 98.9* | 2.3 | -1.8 | 4.0 | -1.3
O=[N+]([O-])c1ccc(CNc2ccc(Cl)cc2)s1 | 2.4 | 81.2* | 17.5 | 2.2 | 4.1 | 7.9
COc1ccc(CCNC(=O)CSc2nc(O)cc(=O)[nH]2)cc1OC | -4.8 | 94.8* | 0.8 | -5.1 | 0.8 | 1.2
Cc1nnc(SCC(=O)Nc2ccccc2)[nH]c1=O | 1.8 | -1.9 | 3.2 | -6.0 | 0.9 | 0.3
S=c1[nH]nc(-c2ccc(Br)cc2)n1-c1ccc(Br)cc1 | 10.2 | u | 7.3 | 3.8 | -0.5 | -2.6
O=C(Nc1ccc(S(=O)(=O)Nc2ncccn2)cc1)C1=COCCO1 | 0.0 | 97.1* | x | -10.0 | x | 2.0
Cc1ccc(C(=O)NCC(c2ccco2)N2CCc3ccccc32)cc1 (stereo unspecified) | 5.4 | 77.0* | x | 16.4 | -0.7 | -4.3
Nc1nnn(CC(=O)NN=C/C=C/c2ccccc2)n1 | x | x | x | x | 3.8 | x
CCN(CC)S(=O)(=O)c1ccc(NN=Cc2cccnc2)nc1 | x | x | x | x | 10.8 | x
Cc1cccc(OCC(=O)NNc2c3ccccc3nc3ccccc23)c1 | 8.6 | 98.9* | -7.6 | 12.2 | 0.6 | 0.1
O=C1NCCCC1=NNc1ccc(F)cc1 | x | x | x | x | 10.2 | x
Nc1cc(Cl)ccc1N1C(=O)CCC1=O | 0.4 | -8.9 | -5.9 | -2.7 | x | -0.3
O=C(Sc1ccc(Cl)cc1)c1ccccn1 | -15.2 | 98.1* | x | 4.2 | 4.9 | 5.7
Cc1ccc(S(=O)(=O)N2CCCCC2)cc1C(=O)Nc1ccc(N2CCOCC2)cc1 | -5.4 | -3.7 | -5.9 | -8.6 | 0.9 | 3.9
Nc1ccc(C(=O)NN=Cc2cn(Cc3ccccc3F)c3ccccc23)cc1 | x | x | x | x | -3.9 | x
S=C(Nc1ccccc1)N1CCCN1c1ccccc1 | -2.0 | 87.2* | 0.0 | -1.4 | 2.5 | -2.1
CSc1ccc(C=Nn2c(C)nnc2C)cc1 | x | x | x | x | 2.4 | x
O=C(COc1cccc(Cl)c1)NN=Cc1cc2ccccc2nc1Cl | x | x | x | x | -396.3 | x
CCOc1ccc(C(c2c(O)nc(SC)[nH]c2=O)c2c(O)nc(SC)[nH]c2=O)cc1 | x | 57.0 | x | -5.2 | 7.1 | 9.0
CCN(c1ccc(NC(=O)CCNC(=O)c2ccco2)cc1)C(C)C | 2.2 | 98.8* | 15.0 | -3.7 | 0.4 | -1.1
C=CC[C@@H](CC(=O)N(CCO)Cc1ccccc1)C(=O)NC[C@@H](OC(=O)[C@@H](CC=C)CC(=O)OC(C)(C)C)c1ccccc1 | 1.3 | -10.3 | x | 9.3 | -0.4 | 6.3
COc1ccc(NC(=O)/C=C/c2ccccc2[N+](=O)[O-])c(OC)c1 | -2.8 | 61.5 | -0.2 | 17.9 | 2.4 | 1.5
CCCn1c(C(C)NC(=O)c2ccccc2)n[nH]c1=S (stereo unspecified) | 0.0 | 94.3* | 23.8 | -2.3 | 2.4 | -10.6

High-throughput results: PubChem, several laboratories
